{"data": "Results of several laboratories", "target": "MAP/microtubule affinity-regulating kinase 3 (MARK3, Homo sapiens, UniProt P27448)"}
{"SMILES": "CO[C@@H]1[C@H](N(C)C(=O)c2ccccc2)C[C@H]2O[C@]1(C)n1c3ccccc3c3c4c(c5c6ccccc6n2c5c31)C(=O)NC4", "assay": "enzyme activity, inhibitor", "setting": "1 µM", "quantity": "inhibition", "value": "95%"}
{"SMILES": "Cc1ccc(NC(=O)c2ccnc(C(F)(F)F)c2)cc1-c1cc(OCCO)nc(N2CCOCC2)c1", "assay": "binding", "setting": "1 µM", "quantity": "remaining binding", "value": "97%"}
{"SMILES": "N#Cc1ccc(NC(=O)Nc2ccccc2)cc1", "assay": "cell-free assay, competition with immobilised ligand", "setting": "25 µM", "quantity": "remaining binding", "value": "78%"}
{"SMILES": "CC(C)S(=O)(=O)c1ccc2nccc(Nc3ccc4sc(C5CCCC5)nc4c3)c2c1", "assay": "enzyme activity, inhibitor", "setting": "1 µM", "quantity": "activity vs control", "value": "120%"}
{"SMILES": "CC#CC(=O)N1CCC[C@H]1c1nc(-c2ccc(C(=O)Nc3ccccn3)cc2)c2c(N)nccn12", "assay": "enzyme activity, inhibitor", "setting": "1 µM", "quantity": "inhibition", "value": "0%"}
{"SMILES": "C1=C/COCc2cc(ccc2OCCN2CCCC2)Nc2nccc(n2)-c2cccc(c2)COC/1", "assay": "binding", "setting": "0.1 µM", "quantity": "remaining binding", "value": "100%"}
{"SMILES": "CN1CCN(C(=O)c2ccc(NC(=O)Nc3ccc(N(C)c4ccnc(Nc5ccc(CS(C)(=O)=O)cc5)n4)cc3)cc2)CC1", "assay": "binding", "setting": "1 µM", "quantity": "remaining binding", "value": "43%"}
{"SMILES": "Cc1cc(O)c(-c2ccc([C@@H](C)CN(C)C)cc2)c2c1[nH]c(=O)c1sccc12", "assay": "enzyme activity, inhibitor", "setting": "0.1 µM", "quantity": "inhibition", "value": "-0.763%"}
{"SMILES": "COc1ccc2oc(-c3ccc4nc(N)oc4c3)c/c(=N\\c3ccccc3NC(=O)CCN)c2c1", "assay": "binding", "setting": "1 µM", "quantity": "remaining binding", "value": "104%"}
{"SMILES": "C#Cc1cnc(Nc2ccnc(CO)c2)nc1Nc1ccccc1S(C)(=O)=NC#N (centres unmarked)", "assay": "cell-free assay", "setting": "1 µM", "quantity": "remaining signal", "value": "42%"}
{"SMILES": "CCCCC(=O)Nc1ccc(-c2ccc3ncn(CCC)c(=O)c3c2)cn1", "assay": "binding, competition with immobilised ligand", "setting": "0.5 µM", "quantity": "remaining binding", "value": "91%"}
